Laboratory results published in ChEMBL document CHEMBL4428122, “Design, synthesis, and biological characterization of novel PEG-linked dimeric modulators for CXCR4” (Bioorg Med Chem, 2016).
Calls of active or inactive are those of the source. No cut-off for these calls is given here. Non-standard residues stand in square brackets, D forms with d. Residues, ends and D or L forms follow the SMILES beside them.

Tests used:
[1] = molecular target: T1, C-X-C chemokine receptor type 4 (Homo sapiens, UniProt P61073); assay: Binding affinity to CXCR4 (unknown origin) expressed in CHO cells measured after 40 mins by 12G5 antibody competition assay; type: cell-based
SUP-T1 = assay: Cytotoxicity against human SupT1 cells at 100 nM; type: cell-based; conditions: sup-t1, 0.1 µM
[2] = molecular target: T1, C-X-C chemokine receptor type 4; assay: Antagonist activity at CXCR4 in human SupT1 cells assessed as inhibition of CXCL12-induced Ca2+ influx preincubated for 2 to 3 mins prior CXCL12-stimulation by fura-2/AM dye-based fluorescence analysis; type: functional, cell-based
How it was run: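 Fura-2/AM-loaded SUP-T1 cells (2 μM dye, 5 μM probenecid, 30 min; 2 × 10^6 cells/mL in Hepes pH 7.4 saline with Ca2+/Mg2+, glucose, 0.025% BSA) were pre-incubated with peptide for 2–3 min, then stimulated with SDF-1α. Fluorescence was read at ex 340/380 nm, em 510 nm.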

[3] = molecular target: T1, C-X-C chemokine receptor type 4; assay: Antagonist activity at CXCR4 in human SupT1 cells assessed as inhibition of CXCL12-induced cell migration at 100 nM preincubated for 2 hrs followed by CXCL12 addition measured after 3 hrs by Cell titer-Blue reagent-based transwell assay
How it was run: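 SUP-T1 cells were washed in RPMI1640 with 0.5% BSA, and 1 × 10^6 cells were incubated with peptide for 2 h. Cells were then seeded in upper transwell chambers (5 μm pores) over a lower chamber with 10 nM SDF-1α, or buffer alone for background. Migration ran 3 h at 37°C. Migrated cells were expressed as % of seeded cells. At least three independent experiments, mean ± S.E.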

[4] = molecular target: T1, C-X-C chemokine receptor type 4; assay: Agonist activity at CXCR4 in human SupT1 cells assessed as increase in Ca2+ influx by fura-2/AM dye-based fluorescence analysis; type: functional, cell-based
How it was run: (§1)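 They were loaded at 10^7 cells/mL with 2 μM fura-2/AM and 5 μM probenecid for 30 min, then resuspended at 2 × 10^6 cells/mL. After a 2 min baseline, peptide was added. Ex 340/380 nm, em 510 nm.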

[5] = molecular target: T1, C-X-C chemokine receptor type 4; assay: Agonist activity at CXCR4 in human SupT1 cells assessed as increase Ca2+ influx at 2 uM by fura-2/AM dye-based fluorescence analysis; type: functional, cell-based; how it was run: as §1

T1 sequence (P61073 whole entry): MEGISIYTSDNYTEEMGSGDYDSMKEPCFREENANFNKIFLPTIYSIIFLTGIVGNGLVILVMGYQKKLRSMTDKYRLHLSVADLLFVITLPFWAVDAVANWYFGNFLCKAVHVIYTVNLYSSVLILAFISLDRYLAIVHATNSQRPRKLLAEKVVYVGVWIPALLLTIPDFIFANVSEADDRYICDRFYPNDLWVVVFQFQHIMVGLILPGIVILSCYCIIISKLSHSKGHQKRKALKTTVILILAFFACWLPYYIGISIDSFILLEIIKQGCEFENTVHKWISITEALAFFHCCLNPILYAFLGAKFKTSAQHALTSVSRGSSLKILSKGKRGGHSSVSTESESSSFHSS

Row | Compound | Activity (SUP-T1) | antagonist activity (qualitative) [2] | inhibition [3] [%] | other results
1 | CC(C)C[C@@H](N)C(=O)NCC(=O)N[C@H](C)C(=O)N[C@H](CO)C(=O)N[C@H](Cc1c[nH]c2ccccc12)C(=O)N[C@H](Cc1cnc[nH]1)C(=O)N[C@H](CCCNC(=N)N)C(=O)N1CCC[C@@H]1C(=O)N[C@H](CC(=O)O)C(=O)N[C@H](CCCCN)C(=O)O (H-[dL]G[dA][dS][dW][dH][dR][dP][dD][dK]-OH) | – | – | – | IC50 ([1]; read-out: IC50): 2000 nM
2 | CC(C)C[C@@H](N)C(=O)NCC(=O)N[C@H](C)C(=O)N[C@H](CO)C(=O)N[C@H](Cc1c[nH]c2ccccc12)C(=O)N[C@H](Cc1cnc[nH]1)C(=O)N[C@H](CCCNC(=N)N)C(=O)N1CCC[C@@H]1C(=O)NCCOCCOCCOCCC(=O)NCCCC[C@H](NC(=O)CCOCCOCCOCCNC(=O)[C@H]1CCCN1C(=O)[C@@H](CCCNC(=N)N)NC(=O)[C@@H](Cc1cnc[nH]1)NC(=O)[C@@H](Cc1c[nH]c2ccccc12)NC(=O)[C@@H](CO)NC(=O)[C@@H](C)NC(=O)CNC(=O)[C@H](N)CC(C)C)C(N)=O | Non-Toxic | Active | 28 | –
3 | CC(C)C[C@@H](N)C(=O)NCC(=O)N[C@H](C)C(=O)N[C@H](CO)C(=O)N[C@H](Cc1c[nH]c2ccccc12)C(=O)N[C@H](Cc1cnc[nH]1)C(=O)N[C@H](CCCNC(=N)N)C(=O)N[C@H](C)C(=O)N[C@H](CC(=O)O)C(=O)N[C@H](CCCCN)C(=O)NCCOCCOCCOCCC(=O)NCCCC[C@H](NC(=O)CCOCCOCCOCCNC(=O)[C@@H](CCCCN)NC(=O)[C@@H](CC(=O)O)NC(=O)[C@@H](C)NC(=O)[C@@H](CCCNC(=N)N)NC(=O)[C@@H](Cc1cnc[nH]1)NC(=O)[C@@H](Cc1c[nH]c2ccccc12)NC(=O)[C@@H](CO)NC(=O)[C@@H](C)NC(=O)CNC(=O)[C@H](N)CC(C)C)C(N)=O | Non-Toxic | Active | 23 | –
4 | CC(C)C[C@@H](N)C(=O)NCC(=O)N[C@H](C)C(=O)N[C@H](CO)C(=O)N[C@H](Cc1c[nH]c2ccccc12)C(=O)N[C@H](Cc1cnc[nH]1)C(=O)N[C@H](CCCNC(=N)N)C(=O)N1CCC[C@@H]1C(=O)N[C@H](CC(=O)O)C(=O)N[C@H](CCCCN)C(=O)NCCOCCOCCOCCC(=O)N[C@@H](CCCCNC(=O)CCOCCOCCOCCOCCOCCNC(=O)[C@H](CO)NC(=O)[C@H](CC(C)C)NC(=O)[C@H](CO)NC(=O)[C@@H](NC(=O)[C@@H]1CCCN1C(=O)[C@@H](N)CCCCN)C(C)C)C(N)=O | – | – | – | Activity [4]: inactive
5 | CC(C)C[C@@H](N)C(=O)NCC(=O)N[C@H](C)C(=O)N[C@H](CO)C(=O)N[C@H](Cc1c[nH]c2ccccc12)C(=O)N[C@H](Cc1cnc[nH]1)C(=O)N[C@H](CCCNC(=N)N)C(=O)N1CCC[C@@H]1C(=O)N[C@H](CC(=O)O)C(=O)N[C@H](CCCCN)C(=O)NCCOCCOCCOCCOCCOCCC(=O)N[C@@H](CCCCNC(=O)CCOCCOCCOCCOCCOCCNC(=O)[C@H](CCCNC(=N)N)NC(=O)[C@H](Cc1ccc(O)cc1)NC(=O)[C@H](CO)NC(=O)[C@H](CC(C)C)NC(=O)[C@H](CO)NC(=O)[C@@H](NC(=O)[C@@H]1CCCN1C(=O)[C@@H](N)CCCCN)C(C)C)C(N)=O | – | – | – | Activity [4]: inactive
6 | CC(C)C[C@@H](N)C(=O)NCC(=O)N[C@H](C)C(=O)N[C@H](CO)C(=O)N[C@H](Cc1c[nH]c2ccccc12)C(=O)N[C@H](Cc1cnc[nH]1)C(=O)N[C@H](CCCNC(=N)N)C(=O)N1CCC[C@@H]1C(=O)NCCOCCOCCOCCOCCOCCC(=O)NCCCC[C@H](NC(=O)CCOCCOCCOCCOCCOCCNC(=O)[C@H]1CCCN1C(=O)[C@@H](CCCNC(=N)N)NC(=O)[C@@H](Cc1cnc[nH]1)NC(=O)[C@@H](Cc1c[nH]c2ccccc12)NC(=O)[C@@H](CO)NC(=O)[C@@H](C)NC(=O)CNC(=O)[C@H](N)CC(C)C)C(N)=O | Non-Toxic | – | 34 | –
7 | CC(C)C[C@@H](N)C(=O)NCC(=O)N[C@H](C)C(=O)N[C@H](CO)C(=O)N[C@H](Cc1c[nH]c2ccccc12)C(=O)N[C@H](Cc1cnc[nH]1)C(=O)N[C@H](CCCNC(=N)N)C(=O)N1CCC[C@@H]1C(=O)N[C@H](CC(=O)O)C(=O)N[C@H](CCCCN)C(=O)NC(=O)[C@@H](CCCCN)NC(=O)[C@@H](CC(=O)O)NC(=O)[C@H]1CCCN1C(=O)[C@@H](CCCNC(=N)N)NC(=O)[C@@H](Cc1cnc[nH]1)NC(=O)[C@@H](Cc1c[nH]c2ccccc12)NC(=O)[C@@H](CO)NC(=O)[C@@H](C)NC(=O)CNC(=O)[C@H](N)CC(C)C | – | – | – | IC50 ([1]; read-out: IC50): 462 nM
8 | CC(C)C[C@@H](N)C(=O)NCC(=O)N[C@H](C)C(=O)N[C@H](CO)C(=O)N[C@H](Cc1c[nH]c2ccccc12)C(=O)N[C@H](Cc1cnc[nH]1)C(=O)N[C@H](CCCNC(=N)N)C(=O)N1CCC[C@@H]1C(=O)N[C@H](CC(=O)O)C(=O)N[C@H](CCCCN)C(=O)N[C@H](CCCCNC(=O)[C@H](CCCNC(=N)N)NC(=O)[C@H](Cc1ccc(O)cc1)NC(=O)[C@H](CO)NC(=O)[C@H](CC(C)C)NC(=O)[C@H](CO)NC(=O)[C@@H](NC(=O)[C@@H]1CCCN1C(=O)[C@@H](N)CCCCN)C(C)C)C(N)=O | – | – | – | IC50 ([1]; read-out: IC50): 502 nM; Activity [4]: Active
9 | CC(C)C[C@@H](N)C(=O)NCC(=O)N[C@H](C)C(=O)N[C@H](CO)C(=O)N[C@H](Cc1c[nH]c2ccccc12)C(=O)N[C@H](Cc1cnc[nH]1)C(=O)N[C@H](CCCNC(=N)N)C(=O)N1CCC[C@@H]1C(=O)N[C@H](CC(=O)O)C(=O)N[C@H](CCCCN)C(=O)NCCOCCOCCOCCOCCOCCC(=O)NCCCC[C@H](NC(=O)CCOCCOCCOCCOCCOCCNC(=O)[C@@H](CCCCN)NC(=O)[C@@H](CC(=O)O)NC(=O)[C@H]1CCCN1C(=O)[C@@H](CCCNC(=N)N)NC(=O)[C@@H](Cc1cnc[nH]1)NC(=O)[C@@H](Cc1c[nH]c2ccccc12)NC(=O)[C@@H](CO)NC(=O)[C@@H](C)NC(=O)CNC(=O)[C@H](N)CC(C)C)C(N)=O | Non-Toxic | Active | – | –
10 | CC(C)C[C@@H](N)C(=O)NCC(=O)N[C@H](C)C(=O)N[C@H](CO)C(=O)N[C@H](Cc1c[nH]c2ccccc12)C(=O)N[C@H](Cc1cnc[nH]1)C(=O)N[C@H](CCCNC(=N)N)C(=O)N1CCC[C@@H]1C(=O)N[C@H](CC(=O)O)C(=O)N[C@H](CCCCN)C(=O)NCCOCCOCCOCCC(=O)NCCCC[C@H](NC(=O)CCOCCOCCOCCNC(=O)[C@@H](CCCCN)NC(=O)[C@@H](CC(=O)O)NC(=O)[C@H]1CCCN1C(=O)[C@@H](CCCNC(=N)N)NC(=O)[C@@H](Cc1cnc[nH]1)NC(=O)[C@@H](Cc1c[nH]c2ccccc12)NC(=O)[C@@H](CO)NC(=O)[C@@H](C)NC(=O)CNC(=O)[C@H](N)CC(C)C)C(N)=O | Non-Toxic | – | 67 | –
11 | CC(C)C[C@@H](N)C(=O)NCC(=O)N[C@H](C)C(=O)N[C@H](CO)C(=O)N[C@H](Cc1c[nH]c2ccccc12)C(=O)N[C@H](Cc1cnc[nH]1)C(=O)N[C@H](CCCNC(=N)N)C(=O)N1CCC[C@@H]1C(=O)N[C@H](CC(=O)O)C(=O)N[C@H](CCCCN)C(=O)NCCOCCOCCOCCC(=O)N[C@@H](CCCCNC(=O)CCOCCOCCOCCNC(=O)[C@H](CC(C)C)NC(=O)[C@H](CO)NC(=O)[C@@H](NC(=O)[C@@H]1CCCN1C(=O)[C@@H](N)CCCCN)C(C)C)C(N)=O | – | – | – | Activity [4]: inactive
12 | CC(C)C[C@@H](N)C(=O)NCC(=O)N[C@H](C)C(=O)N[C@H](CO)C(=O)N[C@H](Cc1c[nH]c2ccccc12)C(=O)N[C@H](Cc1cnc[nH]1)C(=O)N[C@H](CCCNC(=N)N)C(=O)N1CCC[C@@H]1C(=O)N[C@H](CC(=O)O)C(=O)N[C@H](CCCCN)C(=O)NCCOCCOCCOCCC(=O)N[C@@H](CCCCNC(=O)CCOCCOCCOCCNC(=O)[C@H](CCCNC(=N)N)NC(=O)[C@H](Cc1ccc(O)cc1)NC(=O)[C@H](CO)NC(=O)[C@H](CC(C)C)NC(=O)[C@H](CO)NC(=O)[C@@H](NC(=O)[C@@H]1CCCN1C(=O)[C@@H](N)CCCCN)C(C)C)C(N)=O | – | – | – | Activity [5]: Active
13 | CC(C)C[C@@H](N)C(=O)NCC(=O)N[C@H](C)C(=O)N[C@H](CO)C(=O)N[C@H](Cc1c[nH]c2ccccc12)C(=O)N[C@H](Cc1cnc[nH]1)C(=O)N[C@H](CCCNC(=N)N)C(=O)N1CCC[C@@H]1C(=O)N[C@H](CC(=O)O)C(=O)N[C@H](CCCCN)C(=O)NCCOCCOCCOCCOCCOCCOCCOCCC(=O)NCCCC[C@H](NC(=O)CCOCCOCCOCCOCCOCCOCCOCCNC(=O)[C@@H](CCCCN)NC(=O)[C@@H](CC(=O)O)NC(=O)[C@H]1CCCN1C(=O)[C@@H](CCCNC(=N)N)NC(=O)[C@@H](Cc1cnc[nH]1)NC(=O)[C@@H](Cc1c[nH]c2ccccc12)NC(=O)[C@@H](CO)NC(=O)[C@@H](C)NC(=O)CNC(=O)[C@H](N)CC(C)C)C(N)=O | Non-Toxic | Active | 48 | –
14 | CC(C)C[C@@H](N)C(=O)NCC(=O)N[C@H](C)C(=O)N[C@H](CO)C(=O)N[C@H](Cc1c[nH]c2ccccc12)C(=O)N[C@H](Cc1cnc[nH]1)C(=O)N[C@H](CCCNC(=N)N)C(=O)N1CCC[C@@H]1C(=O)N[C@H](C)C(=O)N[C@H](CCCCN)C(=O)NCCOCCOCCOCCC(=O)NCCCC[C@H](NC(=O)CCOCCOCCOCCNC(=O)[C@@H](CCCCN)NC(=O)[C@@H](C)NC(=O)[C@H]1CCCN1C(=O)[C@@H](CCCNC(=N)N)NC(=O)[C@@H](Cc1cnc[nH]1)NC(=O)[C@@H](Cc1c[nH]c2ccccc12)NC(=O)[C@@H](CO)NC(=O)[C@@H](C)NC(=O)CNC(=O)[C@H](N)CC(C)C)C(N)=O | Non-Toxic | Active | 21 | –
15 | H-KPVSLSYR-OH | – | – | – | IC50 ([1]; cho): Not Active
